Series [1] is described as follows: melting temperature; fluorescence melt of hairpins on a sequencing array, two-state fit, raised by 9.35 °C to match UV melts. The conditions noted are these: sodium 0.088 M. The method in brief: (§1)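 Bootstrapped two-state fits yielded melting temperature and folding enthalpy for library hairpins. Cy3 fluorescence, with annealed Cy3 and quencher oligos, was imaged on a sequenced MiSeq flow cell in 50 mM Na-HEPES pH 8.0, 25 mM NaCl in 2.5 °C steps up to 60 °C, and normalised to pre-quench Cy3 and to control constructs. Four replicates were combined by inverse variance, and fitted temperatures were raised by 9.35 °C to match UV melts.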

Series [2] in a line: folding enthalpy; higher = less favourable; fluorescence melt of hairpins on a sequencing array, two-state fit. The settings on record: sodium 0.088 M. A digest of the protocol: as §1

For GCACGACGAAAGTCTGC (((.(((....)))))), the Tm in series [1] is 52.4 °C. Further, the folding enthalpy in series [2] was -20.8 kcal/mol.

Take GCACGAGAAATCGTGC ((((((....)))))): in series [1], the Tm was determined as 68.6 °C. The folding enthalpy in series [2] is -32 kcal/mol.

With GCACGCCGAAAGGCTGC (((.(((....)))))), the Tm in series [1] worked out at 64.6 °C. In addition, the folding enthalpy in series [2] was -21.8 kcal/mol.

Turning to GCACGCCGAAAGGCTTGC (((.(((....))).))), the Tm in series [1] was 58.3 °C. For the same sequence, the folding enthalpy in series [2] is -28.7 kcal/mol.

GCACGCGAAAGCGAATGC ((((((....)))..))): in series [1], the Tm was determined as 49.2 °C. Besides, in series [2], the folding enthalpy is -18.6 kcal/mol.

For the sequence GCACGCGAAAGCGCTTGC ((((((....)))..))), in series [1], the Tm turned out to be 42.8 °C. For the same sequence, in series [2], the folding enthalpy is -13.3 kcal/mol.

Regarding GCACGCGAAAGCGGTTGC ((((((....)))..))), the Tm in series [1] came to 49.5 °C. In series [2], the folding enthalpy is -13.3 kcal/mol.

With GCACGCGAAAGCGTTGC ((((((....))).))), the Tm in series [1] stood at 64.7 °C. In addition, the folding enthalpy in series [2] was -17.8 kcal/mol.

Regarding GCACGCGGAAACGCGTAC (.(((((....))))).), the Tm in series [1] was found to be 48.1 °C. Also, the folding enthalpy in series [2] was -10.1 kcal/mol.

Regarding GCACGGCGAAAGCACTGC (((..((....))..))), in series [1], the Tm worked out at 40.5 °C. For the same sequence, the folding enthalpy in series [2] is -20.1 kcal/mol.

On to GCACGGCGAAAGCCAAGC ((..(((....)))..)), for which, in series [1], the Tm came to 46.6 °C. Further, in series [2], the folding enthalpy was -15.4 kcal/mol.

Regarding GCACGGCGAAAGCCATGC (((.(((....))).))), the Tm in series [1] came out at 55.1 °C. Besides, the folding enthalpy in series [2] is -36 kcal/mol.

GCACGGCGAAAGCTATGC (((..((....))..))): the Tm in series [1] turned out to be 42.1 °C. Moreover, the folding enthalpy in series [2] is -19.9 kcal/mol.

For GCACGTCGAAAGACTTGC (((.(((....))).))), in series [1], the Tm worked out at 51.1 °C. Besides, the folding enthalpy in series [2] was -40.6 kcal/mol.

Turning to GCACGTGCGAAAGCATGC (((..(((....)))))), the Tm in series [1] worked out at 40.4 °C. For the same sequence, in series [2], the folding enthalpy was -8.57 kcal/mol.

In the case of GCACGTGGAAACACGCGC ((.((((....)))).)), the Tm in series [1] is 57.5 °C. Further, the folding enthalpy in series [2] was -38.4 kcal/mol.

As to GCACGTGGAAACATGTGC ((((.((....)).)))), the Tm in series [1] came to 56.9 °C. Also, in series [2], the folding enthalpy was -36.8 kcal/mol.

Consider GCACTAACGAAAGTTTGC (((..(((....)))))), for which, in series [1], the Tm is 32.7 °C. Moreover, the folding enthalpy in series [2] is -15 kcal/mol.

GCACTACGAAAGTATGC (((.(((....)))))): the Tm in series [1] is 43 °C. Also, the folding enthalpy in series [2] was -25.5 kcal/mol.

GCACTAGGAAACTAGTAC (.(((((....))))).): the Tm in series [1] was found to be 31 °C. Also, the folding enthalpy in series [2] is -20.8 kcal/mol.

In the case of GCACTATCGAAAGATTGC (((..(((....)))))), in series [1], the Tm was 30.6 °C. In addition, the folding enthalpy in series [2] is -17.7 kcal/mol.

For GCACTCGAAAGAGATTGC ((((((....)))..))), the Tm in series [1] was 34.2 °C. For the same sequence, in series [2], the folding enthalpy is -15.2 kcal/mol.

Take GCACTCGAAAGAGGATGC ((((((....)))..))): the Tm in series [1] was 40.1 °C. Also, the folding enthalpy in series [2] was -22.4 kcal/mol.

In the case of GCACTCGCGAAAGCGTGC (((..(((....)))))), the Tm in series [1] came to 50.5 °C. In addition, the folding enthalpy in series [2] was -14.7 kcal/mol.

On to GCACTGCGAAAGCACAGC ((..(((....)))..)), for which the Tm in series [1] was determined as 29.2 °C. The folding enthalpy in series [2] is -11.6 kcal/mol.

Turning to GCACTGCGAAAGCACTGC (((.(((....))).))), in series [1], the Tm was determined as 44.4 °C. Further, the folding enthalpy in series [2] was -28.1 kcal/mol.

For the sequence GCACTGCGAAAGCATGC (((.(((....)))))), the Tm in series [1] turned out to be 53.1 °C. The folding enthalpy in series [2] is -20.7 kcal/mol.

On to GCACTGCGAAAGCCGTGC ((((.((....)).)))), for which the Tm in series [1] turned out to be 63.3 °C. Further, the folding enthalpy in series [2] was -37.2 kcal/mol.

As to GCACTGCGAAAGCGATGC (((..((....))..))), the Tm in series [1] was 45 °C. Moreover, in series [2], the folding enthalpy was -19.7 kcal/mol.

Turning to GCACTGCGAAAGCGTTGC (((..((....))..))), the Tm in series [1] was 45.3 °C. For the same sequence, the folding enthalpy in series [2] was -23.6 kcal/mol.

Regarding GCACTTGGAAACAAATGC (((.(((....))).))), the Tm in series [1] is 35.4 °C. Besides, the folding enthalpy in series [2] was -24.8 kcal/mol.

For GCACTTGGAAACAGGTGC ((((.((....)).)))), the Tm in series [1] turned out to be 51.7 °C. Moreover, the folding enthalpy in series [2] is -48.4 kcal/mol.

GCAGAACGAAAGTTATGC (((.(((....))).))): the Tm in series [1] came to 55.4 °C. Further, the folding enthalpy in series [2] is -39.3 kcal/mol.

Consider GCAGAACGAAAGTTTGC (((.(((....)))))), for which the Tm in series [1] came to 44.7 °C. The folding enthalpy in series [2] was -25.9 kcal/mol.

On to GCAGAAGAAATTCTGC ((((((....)))))), for which, in series [1], the Tm turned out to be 52.9 °C. The folding enthalpy in series [2] was -32.6 kcal/mol.

As for GCAGAAGGAAACTTCCGC ((.((((....)))).)), the Tm in series [1] was determined as 37.5 °C. For the same sequence, in series [2], the folding enthalpy is -20.6 kcal/mol.

As for GCAGACCCGAAAGGGTGC (((..(((....)))))), the Tm in series [1] is 50.3 °C. The folding enthalpy in series [2] was -14.2 kcal/mol.

The values above are taken from the array DNA melting data of Ke et al. (doi:10.1101/2024.01.08.574731).
